We go through one compound from ChEMBL document CHEMBL4261600 (Eur J Med Chem, 2018).

One may read the EC50 as the concentration that produces a half-maximal response. The half-life is the time needed for the level to fall by half in the phase considered. For orientation: AUC(0-inf) means the area under the concentration-time curve extrapolated to infinity. The low end stands for low exposure, the high end for high exposure. Broadly, the MRT last is a mean duration of stay, worked out from the concentration-time curve. For orientation: MRT inf means a mean duration of stay, worked out from the concentration-time curve.

The target of series [1] is Cyclin-dependent kinase 9 (Homo sapiens, UniProt P50750). The experiment in a line: Inhibition of CDK9 in human MV4-11 cells assessed as decrease in RNA polymerase 2 phosphorylation at Ser 2 residues in CTD domain after 2 hrs by immunoblotting analysis. In kind it is cell-based.
Series [2] is described as follows: Half life in beagle dog at 2 mg/kg, iv by LC-MS/MS analysis. In kind it is ADME, organism-based, Canis lupus familiaris. Particulars: in vivo.
A short description of series [3]: AUC (0 to infinity) in mouse at 10 mg/kg, po by LC-MS/MS analysis. In kind it is ADME, organism-based. On the set-up: dose 10 mg/kg, route oral, time infinity. The settings on record: in vivo. In short, it runs like this: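 Non-compartmental PK. Male SD rats 190-210 g, mice and beagle dogs acclimatized one week, fasted 12 h with water, split into iv and po groups (mice 48, rats 6, dogs 6). iv 3/3/2 mg/kg (mice/rats/dogs); po 10/20/10 mg/kg; vehicle DMSO in 5% glucose water. Blood at 2 or 5 to 720 min; plasma protein-precipitated with methanol, caffeine internal standard, LC-MS/MS.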

A short description of series [4]: MRT (0 to t) in Sprague-Dawley rat at 3 mg/kg, iv by LC-MS/MS analysis. In kind it is ADME, organism-based. Particulars: in vivo.
The nature of series [5]: MRT (0 to infinity) in beagle dog at 2 mg/kg, iv by LC-MS/MS analysis. In kind it is ADME, organism-based, Canis lupus familiaris. The settings on record: in vivo.
A further series deals with Mus musculus. As to the kind of experiment: Toxicity in nu/nu mouse xenografted with MV4-11 cells assessed as effect on body weight at 10 to 30 mg/kg, po administered via gavage for 21 days measured every day during compound dosing. Format: organism-based. Particulars: in vivo, 504 h.
For series [6], the system named is Tyrosine-protein kinase ABL1 (Homo sapiens), P00519 [F317L]. The experiment in a line: Binding affinity to human phosphorylated ABL1 F317L mutant (S229 to K512 residues) expressed in mammalian expression system assessed as remaining unbound target protein level at 1000 nM by Kinomescan method relative to control. In a few lines: (§1)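 Single-point competition binding screen across a panel of 468 kinases and mutants, with the inhibitor at 1 μM. Binding is read out as percent of a DMSO control, and targets below 1 percent control were classed as strong binders.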

The target in series [7] is Epidermal growth factor receptor (Homo sapiens) (UniProt P00533). The experiment in a line: Binding affinity to human partial length EGFR S752-I759del mutant expressed in bacterial expression system assessed as remaining unbound target protein level at 1000 nM by Kinomescan method relative to control. In short, it runs like this: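 KINOMEscan competition-binding profiling across the panel of 468 kinases and mutants, with inhibitor tested at 1 μM. Binding is expressed as percent of control, with DMSO as the reference control.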

The target in series [8] is Tyrosine-protein kinase Fyn (Homo sapiens) (UniProt P06241). The experiment in a line: Binding affinity to wild-type human partial length FYN (T243 to L534 residues) expressed in bacterial expression system assessed as remaining unbound target protein level at 1000 nM by Kinomescan method relative to control.
Series [9] deals with Homeodomain-interacting protein kinase 4 (Homo sapiens) (UniProt Q8NE63). As to the kind of experiment: Binding affinity to wild-type human partial length HIPK4 (M1 to V384 residues) expressed in bacterial expression system assessed as remaining unbound target protein level at 1000 nM by Kinomescan method relative to control. In short, it runs like this:
(§2)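 KINOMEscan binding panel of 468 kinases/mutants. Inhibitor was tested at a single concentration of 1 μM. Binding is reported as percent of control, defined relative to a DMSO control.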

In series [10] the target is Mitogen-activated protein kinase kinase kinase 2 (Homo sapiens) (UniProt Q9Y2U5). As to the kind of experiment: Binding affinity to wild-type human partial length MAP3K2 (S315 to H619 residues) expressed in mammalian expression system assessed as remaining unbound target protein level at 1000 nM by Kinomescan method relative to control. In a few lines: as §2
Series [11] has as its target Serine/threonine-protein kinase MARK1 (Homo sapiens) (UniProt Q9P0L2). The experiment in a line: Binding affinity to wild-type human partial length MARK1 (Q30 to T341 residues) expressed in bacterial expression system assessed as remaining unbound target protein level at 1000 nM by Kinomescan method relative to control. In short, it runs like this:
as §2

The target in series [12] is Myosin light chain kinase, smooth muscle (Homo sapiens) (UniProt Q15746). As to the kind of experiment: Binding affinity to wild-type human full length MYLK (M854 to E1845 residues) expressed in mammalian expression system assessed as remaining unbound target protein level at 1000 nM by Kinomescan method relative to control. In short, it runs like this: (§3)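 KINOMEscan competition binding profile across a panel of 468 kinases and mutants, with the inhibitor tested at a single concentration of 1 μM. Binding is reported as percent of control, meaning signal relative to a DMSO control.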

Series [13] addresses Serine/threonine-protein kinase Nek3 (Homo sapiens) (UniProt P51956). As to the kind of experiment: Binding affinity to wild-type human full length NEK3 (M1 to R506 residues) expressed in mammalian expression system assessed as remaining unbound target protein level at 1000 nM by Kinomescan method relative to control. In short, it runs like this:
as §1

In series [14] the target is Serine/threonine-protein kinase Nek6 (Homo sapiens) (UniProt Q9HC98). As to the kind of experiment: Binding affinity to wild-type human full length NEK6 (M8 to T313 residues) expressed in bacterial expression system assessed as remaining unbound target protein level at 1000 nM by Kinomescan method relative to control. In a few lines: as §3
Series [15] has as its target Rho-associated protein kinase 2 (Homo sapiens) (UniProt O75116). The experiment in a line: Binding affinity to wild-type human partial length ROCK2 (M1 to T431 residues) expressed in mammalian expression system assessed as remaining unbound target protein level at 1000 nM by Kinomescan method relative to control.
The target of series [16] is Ribosomal protein S6 kinase alpha-1 (Homo sapiens) (UniProt Q15418). As to the kind of experiment: Binding affinity to wild-type human partial length C-termianl RSK1 kinase domain 2 (P360 to L681 residues) expressed in bacterial expression system assessed as remaining unbound target protein level at 1000 nM by Kinomescan method relative to control. In short, it runs like this: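 Profiled in a KINOMEscan binding panel with the inhibitor at a single concentration of 1 μM. Binding to each kinase was read out as percent of control, relative to a DMSO control. Strong binders were defined as those with a percent control value below 1.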

Series [17] has as its target Serine/threonine-protein kinase SBK1 (Homo sapiens) (UniProt Q52WX2). As to the kind of experiment: Binding affinity to wild-type human partial length SBK1 (P23 to P348 residues) expressed in mammalian expression system assessed as remaining unbound target protein level at 1000 nM by Kinomescan method relative to control.
Series [18] deals with Proto-oncogene tyrosine-protein kinase Src (Homo sapiens) (UniProt P12931). The experiment in a line: Binding affinity to wild-type human partial length SRC (L240 to L536 residues) expressed in bacterial expression system assessed as remaining unbound target protein level at 1000 nM by Kinomescan method relative to control.
The target of series [19] is Serine/threonine-protein kinase 35 (Homo sapiens) (UniProt Q8TDR2). The experiment in a line: Binding affinity to wild-type human partial length STK35 (G182 to A534 residues) expressed in bacterial expression system assessed as remaining unbound target protein level at 1000 nM by Kinomescan method relative to control.
The target in series [20] is Non-receptor tyrosine-protein kinase TYK2 (Homo sapiens) (UniProt P29597). As to the kind of experiment: Binding affinity to wild-type human partial length TYK2 JH2 pseudokinase domain (G556 to D888 residues) expressed in mammalian expression system assessed as remaining unbound target protein level at 1000 nM by Kinomescan method relative to control.

Sequence of Cyclin-dependent kinase 9 (P50750 whole entry, the tested form may be a part): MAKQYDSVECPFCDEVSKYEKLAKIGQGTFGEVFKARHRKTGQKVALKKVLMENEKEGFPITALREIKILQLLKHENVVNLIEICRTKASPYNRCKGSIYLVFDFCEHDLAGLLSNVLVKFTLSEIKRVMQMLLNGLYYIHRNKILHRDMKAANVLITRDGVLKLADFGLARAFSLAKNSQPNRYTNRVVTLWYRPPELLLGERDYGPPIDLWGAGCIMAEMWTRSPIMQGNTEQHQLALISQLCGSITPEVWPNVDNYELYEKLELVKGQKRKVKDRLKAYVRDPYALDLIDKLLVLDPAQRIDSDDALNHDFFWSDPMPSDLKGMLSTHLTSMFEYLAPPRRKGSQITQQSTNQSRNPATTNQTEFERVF
Sequence of Mitogen-activated protein kinase kinase kinase 2 (Homo sapiens) (Q9Y2U5 whole entry, the tested form may be a part): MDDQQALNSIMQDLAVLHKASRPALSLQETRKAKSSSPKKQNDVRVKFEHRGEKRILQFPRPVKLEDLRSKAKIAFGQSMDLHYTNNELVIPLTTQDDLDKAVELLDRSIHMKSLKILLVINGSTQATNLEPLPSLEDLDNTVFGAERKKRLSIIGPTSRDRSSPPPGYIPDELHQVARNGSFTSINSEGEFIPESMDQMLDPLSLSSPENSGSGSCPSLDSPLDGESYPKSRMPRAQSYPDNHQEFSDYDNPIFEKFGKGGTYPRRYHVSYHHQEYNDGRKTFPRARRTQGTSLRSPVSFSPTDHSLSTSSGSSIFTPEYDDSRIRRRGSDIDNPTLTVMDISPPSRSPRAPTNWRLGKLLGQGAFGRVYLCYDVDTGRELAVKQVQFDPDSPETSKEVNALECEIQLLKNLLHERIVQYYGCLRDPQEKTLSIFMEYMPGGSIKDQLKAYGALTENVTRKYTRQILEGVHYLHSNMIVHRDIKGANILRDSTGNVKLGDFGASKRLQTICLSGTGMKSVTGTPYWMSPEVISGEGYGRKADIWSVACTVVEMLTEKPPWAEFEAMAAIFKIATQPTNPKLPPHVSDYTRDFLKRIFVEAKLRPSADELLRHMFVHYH
Sequence of Homeodomain-interacting protein kinase 4 (Homo sapiens) (Q8NE63 whole entry, the tested form may be a part): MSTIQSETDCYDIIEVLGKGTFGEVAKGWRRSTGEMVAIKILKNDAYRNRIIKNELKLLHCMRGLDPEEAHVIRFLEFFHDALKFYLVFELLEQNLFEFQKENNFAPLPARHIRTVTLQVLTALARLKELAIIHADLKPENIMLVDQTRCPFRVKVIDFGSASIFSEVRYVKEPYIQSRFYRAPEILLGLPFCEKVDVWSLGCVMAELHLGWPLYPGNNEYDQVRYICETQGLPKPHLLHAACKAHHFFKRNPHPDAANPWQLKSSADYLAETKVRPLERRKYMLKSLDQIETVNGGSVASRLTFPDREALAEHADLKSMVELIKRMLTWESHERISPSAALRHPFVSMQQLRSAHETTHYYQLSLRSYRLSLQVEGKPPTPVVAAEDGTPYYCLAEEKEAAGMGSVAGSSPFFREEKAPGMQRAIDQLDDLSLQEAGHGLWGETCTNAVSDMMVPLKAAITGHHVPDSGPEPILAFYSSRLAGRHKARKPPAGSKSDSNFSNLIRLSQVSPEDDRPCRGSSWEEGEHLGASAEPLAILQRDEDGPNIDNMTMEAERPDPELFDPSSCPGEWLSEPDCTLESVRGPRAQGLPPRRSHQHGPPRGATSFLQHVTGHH
Sequence of Tyrosine-protein kinase ABL1 (Homo sapiens), P00519 [F317L] (P00519 whole entry F317L, the tested form may be a part): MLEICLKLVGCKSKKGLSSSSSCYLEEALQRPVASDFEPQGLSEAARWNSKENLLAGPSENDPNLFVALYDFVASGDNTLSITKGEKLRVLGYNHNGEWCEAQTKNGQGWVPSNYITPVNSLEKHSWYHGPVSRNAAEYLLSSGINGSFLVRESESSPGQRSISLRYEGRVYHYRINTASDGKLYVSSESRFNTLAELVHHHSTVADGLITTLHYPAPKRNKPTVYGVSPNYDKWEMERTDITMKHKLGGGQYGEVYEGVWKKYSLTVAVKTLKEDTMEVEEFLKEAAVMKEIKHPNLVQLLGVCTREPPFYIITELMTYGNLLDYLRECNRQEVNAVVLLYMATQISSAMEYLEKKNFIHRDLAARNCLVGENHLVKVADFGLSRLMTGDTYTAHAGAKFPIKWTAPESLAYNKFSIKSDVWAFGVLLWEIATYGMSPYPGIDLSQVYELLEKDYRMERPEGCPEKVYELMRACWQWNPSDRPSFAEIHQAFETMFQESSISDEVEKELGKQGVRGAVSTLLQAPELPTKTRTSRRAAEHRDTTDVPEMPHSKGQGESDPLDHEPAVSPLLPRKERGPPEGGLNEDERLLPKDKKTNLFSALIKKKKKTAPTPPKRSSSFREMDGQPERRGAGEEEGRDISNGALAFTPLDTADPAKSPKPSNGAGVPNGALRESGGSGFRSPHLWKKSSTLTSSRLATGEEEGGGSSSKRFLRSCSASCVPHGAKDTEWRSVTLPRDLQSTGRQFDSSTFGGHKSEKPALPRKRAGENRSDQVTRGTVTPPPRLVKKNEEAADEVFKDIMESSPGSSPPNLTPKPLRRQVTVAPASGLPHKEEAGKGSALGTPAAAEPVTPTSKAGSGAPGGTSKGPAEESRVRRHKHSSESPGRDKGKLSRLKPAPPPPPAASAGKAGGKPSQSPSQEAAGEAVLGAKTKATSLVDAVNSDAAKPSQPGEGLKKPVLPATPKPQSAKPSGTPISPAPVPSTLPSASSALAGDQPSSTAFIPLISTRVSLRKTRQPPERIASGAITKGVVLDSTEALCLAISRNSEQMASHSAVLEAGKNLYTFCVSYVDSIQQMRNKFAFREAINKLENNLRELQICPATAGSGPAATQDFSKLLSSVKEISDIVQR
Sequence of Ribosomal protein S6 kinase alpha-1 (Homo sapiens) (Q15418 whole entry, the tested form may be a part): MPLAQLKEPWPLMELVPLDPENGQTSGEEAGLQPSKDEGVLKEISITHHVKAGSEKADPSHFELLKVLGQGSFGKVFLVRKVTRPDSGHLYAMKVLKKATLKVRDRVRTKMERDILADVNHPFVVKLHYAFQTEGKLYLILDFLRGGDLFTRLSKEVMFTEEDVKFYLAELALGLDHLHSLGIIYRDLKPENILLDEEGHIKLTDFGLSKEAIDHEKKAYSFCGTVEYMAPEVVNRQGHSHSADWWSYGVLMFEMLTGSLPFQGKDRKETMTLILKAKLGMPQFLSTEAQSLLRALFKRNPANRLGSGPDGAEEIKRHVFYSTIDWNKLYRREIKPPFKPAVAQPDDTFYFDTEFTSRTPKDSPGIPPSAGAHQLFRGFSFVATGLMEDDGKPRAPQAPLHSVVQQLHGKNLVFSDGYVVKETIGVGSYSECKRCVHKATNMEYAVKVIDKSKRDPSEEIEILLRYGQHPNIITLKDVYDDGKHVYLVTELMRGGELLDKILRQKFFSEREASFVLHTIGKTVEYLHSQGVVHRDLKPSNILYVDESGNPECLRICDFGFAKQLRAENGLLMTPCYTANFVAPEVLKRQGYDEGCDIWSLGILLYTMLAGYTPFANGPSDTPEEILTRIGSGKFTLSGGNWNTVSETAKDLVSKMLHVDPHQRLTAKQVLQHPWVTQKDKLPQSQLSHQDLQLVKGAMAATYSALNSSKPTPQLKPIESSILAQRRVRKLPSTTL
Sequence of Epidermal growth factor receptor (Homo sapiens) (P00533 whole entry): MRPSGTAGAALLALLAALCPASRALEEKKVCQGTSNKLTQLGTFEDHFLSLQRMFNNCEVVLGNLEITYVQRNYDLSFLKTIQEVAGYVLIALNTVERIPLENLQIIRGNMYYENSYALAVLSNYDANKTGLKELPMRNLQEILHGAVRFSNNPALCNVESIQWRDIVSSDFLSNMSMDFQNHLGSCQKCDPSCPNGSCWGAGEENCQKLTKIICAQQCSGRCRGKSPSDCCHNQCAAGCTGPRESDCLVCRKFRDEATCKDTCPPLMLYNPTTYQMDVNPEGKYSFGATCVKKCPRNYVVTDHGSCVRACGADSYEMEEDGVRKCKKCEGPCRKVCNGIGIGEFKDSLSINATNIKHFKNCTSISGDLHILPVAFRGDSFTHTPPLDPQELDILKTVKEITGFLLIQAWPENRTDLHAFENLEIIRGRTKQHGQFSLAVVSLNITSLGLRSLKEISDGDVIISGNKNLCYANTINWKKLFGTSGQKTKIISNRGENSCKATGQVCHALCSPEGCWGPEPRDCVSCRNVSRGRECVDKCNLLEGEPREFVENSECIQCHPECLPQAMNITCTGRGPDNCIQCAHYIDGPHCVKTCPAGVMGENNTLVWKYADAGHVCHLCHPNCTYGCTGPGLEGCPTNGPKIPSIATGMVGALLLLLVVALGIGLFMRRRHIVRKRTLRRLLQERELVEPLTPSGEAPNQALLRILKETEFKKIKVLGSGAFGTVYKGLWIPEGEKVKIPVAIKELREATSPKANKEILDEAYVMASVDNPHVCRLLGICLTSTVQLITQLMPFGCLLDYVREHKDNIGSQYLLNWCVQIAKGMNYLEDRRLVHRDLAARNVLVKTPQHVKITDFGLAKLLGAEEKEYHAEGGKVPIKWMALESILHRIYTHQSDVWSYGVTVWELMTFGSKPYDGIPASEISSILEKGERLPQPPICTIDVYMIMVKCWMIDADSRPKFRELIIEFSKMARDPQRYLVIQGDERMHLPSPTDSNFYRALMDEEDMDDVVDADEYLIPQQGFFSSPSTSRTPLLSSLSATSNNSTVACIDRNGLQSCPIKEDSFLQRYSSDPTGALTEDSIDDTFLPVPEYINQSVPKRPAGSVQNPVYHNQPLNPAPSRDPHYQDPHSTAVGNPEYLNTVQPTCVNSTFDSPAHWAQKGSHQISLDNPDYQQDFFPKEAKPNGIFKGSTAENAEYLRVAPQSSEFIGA
Sequence of Serine/threonine-protein kinase Nek6 (Homo sapiens) (Q9HC98 whole entry, the tested form may be a part): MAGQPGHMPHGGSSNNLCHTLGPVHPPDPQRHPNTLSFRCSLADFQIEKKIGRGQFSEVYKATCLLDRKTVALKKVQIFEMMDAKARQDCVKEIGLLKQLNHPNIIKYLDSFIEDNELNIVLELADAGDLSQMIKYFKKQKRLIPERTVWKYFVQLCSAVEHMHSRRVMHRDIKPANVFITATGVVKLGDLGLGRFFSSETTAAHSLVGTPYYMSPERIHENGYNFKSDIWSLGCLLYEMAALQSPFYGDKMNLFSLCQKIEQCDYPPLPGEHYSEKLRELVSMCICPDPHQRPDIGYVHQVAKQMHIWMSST

Turning to `COCCN[C@H]1CC[C@H](Nc2cc(-c3csc(NCC4(C#N)CCOCC4)n3)c(Cl)cn2)CC1`, the concentration for a half-maximal effect (EC50) in series [1] is below 0.1 µM. Further, in series [1], the inhibition entry was “Dose-dependent effect”. In series [2], the half-life is 13.1 h. In addition, in [3], the AUC(0-inf) came to 0.612 µg·h/mL. The compound also came in with an MRT last in [4] of 4.69 h. This compound also displayed an MRT inf in [5] of 20.4 h. In addition, the Activity result in the series on Mus musculus is “Non-Toxic”; in [6], 100%; in series [7], 87%; in series [8], 83%; in series [9] it was 9.9%; in series [10], 74%. Moreover, the Activity was 91% in series [11]; 71% in series [12]; 100% in series [13]; 94% in series [14]; 98% in series [15]; 100% in [16]. The Activity in [17] is 75%; in series [18], 89%; in [19] it was 100%; in series [20], 100%.
